Converted amounts (≈) assume the structure as drawn. The source made the active and inactive calls. The calls are words filed in the database; no cut-off is given here.
Assays:
[1] = molecular target: Replicase polyprotein 1ab (Severe acute respiratory syndrome coronavirus 2) (UniProt P0DTD1); assay: Inhibition of SARS-CoV-2 3CLpro at 10 ug/ml preincubated with enzyme for 30 mins followed by substrate addition and measured after 4 hrs by fluorescence based analysis; conditions: dose 10.0 µg/ml, time 4.5 hrs
In short: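 Recombinant SARS-CoV-2 3CLpro (1.5 ng/μl) was pre-incubated with compound 30 min at RT. Fluorogenic substrate was added to a final 40 μM and incubated 4 h at RT. Fluorescence was read at Ex 360/Em 460 nm. Wells were run in triplicate and blank was subtracted.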

[2] = molecular target: Replicase polyprotein 1ab (Severe acute respiratory syndrome coronavirus 2, UniProt P0DTD1); assay: Inhibition of recombinant SARS CoV-2 PL protease incubated for 2 hrs followed by substrate addition and measured after 1 hr by fluorescence based analysis
[3] = molecular target: Replicase polyprotein 1ab (Severe acute respiratory syndrome coronavirus 2) (UniProt P0DTD1); assay: Inhibition of recombinant SARS CoV-2 PL protease at 25 ug/ml incubated for 2 hrs followed by substrate addition and measured after 1 hr by fluorescence based analysis relative to control; conditions: dose 25.0 µg/ml, time 3.0 hrs
[4] = (§1) Cytotoxicity against African green monkey Vero E6 cells measured after 72 hrs by crystal violet staining based analysis; format: toxicity, cell-based, Vero C1008; conditions: chlorocebus sabaeus, Vero E6 cells
In short: (§2)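 Vero-E6 cells were seeded at 3 × 10^5 cells/mL, grown 24 h at 37 °C with 5% CO2, then given graded compound concentrations in triplicate for 72 h. Stocks were made in 10% DMSO in DMEM. Cells were fixed in 10% formalin, stained with 0.1% crystal violet, dissolved in methanol and read at A570. CC50 was taken by nonlinear regression of log concentration versus normalised response against untreated cells.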

SARS-CoV-2 = assay: Antiviral activity against SARS-CoV-2 NRC-03-nhCoV infected in african green monkey Vero E6 cells assessed as inhibition of viral growth pre-infected cells with virus for 1 hr followed by compound addition for 1 hr and measured after 72 hrs by crystal violet staining based analysis; format: functional, organism-based; conditions: Severe acute respiratory syndrome coronavirus 2, NRC-03-nhCoV, Vero C1008
[5] = Selectivity index, ratio of CC50 for African green monkey Vero E6 cells to IC50 for antiviral activity against SARS-CoV-2 NRC-03-nhCoV infected in african green monkey Vero E6 cells; format: toxicity, cell-based, Vero C1008; conditions: read-out: Ratio CC50/IC50
Vero C1008 = assay: as §1; format: toxicity, cell-based; conditions: chlorocebus sabaeus, vero c1008, 72 h; in short: as §2
[6] = Aqueous solubility of the compound in PBS buffer at pH 7.4 at 200 uM by microplate reader method; format: physicochemical
[7] = Stability in CD-1 mouse liver microsomes assessed as half life at 1 uM in presence of NADPH by LC-MS-MS analysis; format: ADME, Microsome
[8] = Stability in human liver microsomes assessed as half life at 1 uM in presence of NADPH by LC-MS-MS analysis; format: ADME, Microsome
[9] = Stability in CD-1 mouse liver microsomes assessed as compound remaining at 1 uM measured after 60 mins in absence of NADPH by LC-MS-MS analysis; format: ADME, Microsome; conditions: read-out: Stability
In short: (§3)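 Compound was incubated in liver microsomes without NADPH. Percent remaining was measured after 60 min.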

[10] = Stability in human microsomes assessed as compound remaining at 1 uM measured after 60 mins in absence of NADPH by LC-MS-MS analysis; format: ADME, Microsome; conditions: read-out: Stability; in short: as §3

Structure (SMILES)	inhibition [1]	IC50 [2] [µM]	other results
Cc1ccc(N)cc1C(=O)N[C@H](C)c1cccc2ccccc12	inactive	–	–
CC1=C(c2cccc3c2OCO3)N2C(=N[C@@H]3c4c(ccc5ccccc45)OC[C@@H]3C2(C)C)S1	inactive	72.8	inhibition [3]: 50%
COC(=O)C[C@@H]1COc2ccccc2[C@H](C(=O)NC(C)(C)C)N(CCc2c[nH]c3ccc(OC)cc23)C(=O)[C@@H]1c1nnc(-c2cccc(C(F)(F)F)c2)o1	inactive	–	–
C[C@]12C=CC(=O)C[C@H]1N1CCc3cccc4[nH]cc(c34)C1CO2 (stereo not given in full)	inactive	19.7	–
COc1ccc2[nH]c3c(c2c1)C[C@]1(OC)CC[C@H]2c4c[nH]c5cccc(c45)CCN2[C@@H]1C3	inactive	32.6	–
COC(=O)CC1COc2c(cc3c4c2CCCN4CCC3)-c2c(NC(C)(C)C)n3c(-c4ccc(F)cc4)c(C)sc3[n+]21 (stereo not given)	inactive	5.57	–
CO[C@@]12C=CC(=O)C[C@@H]1[n+]1c(c(NC(C)(C)C)n3c(-c4ccccc4)c(-c4ccccc4)sc31)CC2.O=S(=O)([O-])C(F)(F)F	inactive	–	CC50 at 72 h [4]: 89.7 µg/mL; IC50 (SARS-CoV-2): 217 µg/mL; selectivity ratio [5]: 0.41
COc1ccc2[nH]cc(CCN3C(=O)[C@H](c4nnc(-c5cccc(C(F)(F)F)c5)o4)[C@H](CC(=O)O)COc4ccccc4[C@@H]3C(=O)NC(C)(C)C)c2c1	inactive	1.16	–
FC(F)(F)Oc1ccc(N/N=C2/C=C[C@@]3(CC2)CC[C@@H]2NCCc4cccc5[nH]c3c2c45)cc1	inactive	27.5	–
COC(=O)[C@@H]1CC2(C(=O)Nc3ccccc32)C2CC[C@@]3(OC)C=CC(=O)C[C@H]3N21 (stereo not given in full)	inactive	10.3	–
COC(=O)CC1COc2c(cc3c4c2CCCN4CCC3)-c2c(NC(C)(C)C)n3c(-c4ccccc4)c(-c4ccccc4)sc3[n+]21 (stereo not given)	inactive	–	–
CC1(C)[C@H]2COc3ccc4ccccc4c3[C@H]2N=C2SC=C(c3ccc(S(=O)(=O)N4CCOCC4)cc3)N21	inactive	0.121	CC50 (Vero C1008): 43.12 µg/mL (≈ 78.7 µM); IC50 (SARS-CoV-2): 67.6 µg/mL (≈ 123 µM); selectivity ratio [5]: 0.64; solubility at 200 µM [6]: 56.1 µM (≈ 30.7 µg/mL); t1/2 [7]: 11.2 min; t1/2 [8]: 5.7 min; remaining at 1 h, 1 µM [9]: 92%; remaining at 1 h, 1 µM [10]: 119%
COC(=O)[C@H](Cc1ccc(OC)c(OC)c1)N1CC(c2cc(C)ccc2O)=N[C@@H](Cc2ccc(OC)c(OC)c2)C1=O	inactive	47.8	inhibition [3]: 50%

From ChEMBL document CHEMBL5325427
